The subject of data set [1] is Raji. In words: Inhibition of 12-O-tetradecanoylphorbol-13-acetate-induced EBV-early antigen activation in human Raji cells assessed as early antigen induction at 1000 molar ratio after 48 hrs by conventional indirect immunofluorescence technique relative to TPA. The following applies: human gammaherpesvirus 4. Also noted: scale not given: the % may be the effect or the level left. It is filed as cell-based. The essentials:
(§1)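 Raji cells (1×10^6/mL, RPMI 1640 plus 10% FCS) were incubated at 37 °C for 48 h in medium with 4 mM n-butyric acid, 32 pmol TPA in DMSO and test compound in DMSO, dosed as mol ratio to TPA. EA was detected by indirect immunofluorescence using high-titer EBV-positive NPC patient sera and FITC anti-human IgG, counting at least 500 cells. Runs were in triplicate. Results are expressed as % of the butyric acid plus TPA control (100%).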

The subject of data set [2] is Raji. In words: Inhibition of 12-O-tetradecanoylphorbol-13-acetate-induced EBV-early antigen activation in human Raji cells assessed as early antigen induction at 500 molar ratio after 48 hrs by conventional indirect immunofluorescence technique relative to TPA. It is filed as cell-based. Also noted: scale not given: the % may be the effect or the level left. The following applies: human gammaherpesvirus 4. The essentials:
as §1

The subject of data set [3] is Raji. In words: Inhibition of 12-O-tetradecanoylphorbol-13-acetate-induced EBV-early antigen activation in human Raji cells assessed as early antigen induction at 100 molar ratio after 48 hrs by conventional indirect immunofluorescence technique relative to TPA. The following applies: human gammaherpesvirus 4. Set-up: scale not given: the % may be the effect or the level left. The data set is classed as cell-based. The essentials: as §1

The subject of data set [4] is Raji. In words: Inhibition of 12-O-tetradecanoylphorbol-13-acetate-induced EBV-early antigen activation in human Raji cells assessed as early antigen induction at 10 molar ratio after 48 hrs by conventional indirect immunofluorescence technique relative to TPA. Also noted: scale not given: the % may be the effect or the level left. The following applies: human gammaherpesvirus 4. It is filed as cell-based. The essentials:
as §1

Data set [5] is described as follows: Cytotoxicity against human Raji cells assessed as cell viability at 1000 molar ratio after 48 hrs by trypan blue staining method. The following applies: read-out: Activity. It is filed as cell-based. In a few lines: (§2)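 Raji cells (1×10^6/mL) in RPMI 1640 with 10% fetal calf serum were incubated 48 h at 37 °C with 4 mM n-butyric acid, 32 pmol TPA in DMSO and test compound in DMSO. Compound doses were set as mol ratio to TPA. Viability was read by Trypan Blue staining 2 days after treatment.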

The nature of data set [6]: Cytotoxicity against human Raji cells assessed as cell viability at 500 molar ratio after 48 hrs by trypan blue staining method. The following applies: read-out: Activity. The data set is classed as cell-based. In a few lines:
as §2

Data set [7] in a line: Cytotoxicity against human Raji cells assessed as cell viability at 100 molar ratio after 48 hrs by trypan blue staining method. The data set is classed as cell-based. The following applies: read-out: Activity. The essentials:
as §2

Data set [8] can be described thus: Cytotoxicity against human Raji cells assessed as cell viability at 10 molar ratio after 48 hrs by trypan blue staining method. It is filed as cell-based. The following applies: read-out: Activity. The essentials:
as §2

Data set [9] in a line: Inhibition of 12-O-tetradecanoylphorbol-13-acetate-induced EBV-early antigen activation in human Raji cells assessed per TPA after 48 hrs by conventional indirect immunofluorescence technique. It is filed as cell-based, human gammaherpesvirus 4. The essentials: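 Raji cells (1×10^6/mL) were treated at 37 °C for 48 h with 4 mM n-butyric acid, 32 pmol TPA and test compound in DMSO. EA-positive cells were scored by indirect immunofluorescence (NPC patient sera, FITC anti-human IgG), at least 500 cells per run, in triplicate. IC50 was given as the compound/TPA mol ratio inhibiting 50% of the TPA-activated positive control.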

We go through eight molecules from ChEMBL document CHEMBL1153509, “2-O-beta-d-glucopyranosyl-sn-glycerol based analogues of sulfoquinovosyldiacylglycerols (SQDG) and their role in inhibiting Epstein-Barr virus early antigen activation” (Bioorg Med Chem, 2009).

In the case of `CCCCCC(=O)OCC(COC(=O)CCCCC)O[C@@H]1O[C@H](CO)[C@@H](O)[C@H](O)[C@H]1O`, the Activity in the data set with Raji [1] was 9.3%; in the data set on Raji [2], 46.8%; in the data set with Raji [3], 76.9%; in the data set on Raji [4], 100%. Moreover, in [5], the viability at 48 h, 1000 molar ratio is 60%. In addition, in data set [6], the viability at 48 h, 500 molar ratio amounted to 70%. For the same molecule, in data set [7], the viability at 48 h, 100 molar ratio worked out at 80%. The viability at 48 h, 10 molar ratio in data set [8] was 80%. Moreover, in [9], the IC50 is 327 mol ratio/TPA.
With `CCCCCC(=O)OC[C@H](CO)O[C@@H]1O[C@H](COC(=O)CCCCC)[C@@H](O)[C@H](O)[C@H]1O`, the Activity stood at 0% with Raji [1], 15.1% in the data set on Raji [2], 34.6% in the data set on Raji [3] and 71.5% with Raji [4]. For the same molecule, in data set [5], the viability at 48 h, 1000 molar ratio turned out to be 70%. Also, in [6], the viability at 48 h, 500 molar ratio was 80%. Also, the viability at 48 h, 100 molar ratio in data set [7] was found to be 80%. In addition, the viability at 48 h, 10 molar ratio in data set [8] was determined as 80%. Also, the IC50 in data set [9] was 37.3 mol ratio/TPA.
Take `CCCCCC(=O)OCCO[C@@H]1O[C@H](CO)[C@H](O)[C@H](O)[C@H]1O`: the Activity in the data set with Raji [1] turned out to be 6.7%; in the data set with Raji [2] it was 49.5%; with Raji [3], 78.5%; with Raji [4] it was 100%. The viability at 48 h, 1000 molar ratio in data set [5] was 70%. Moreover, the viability at 48 h, 500 molar ratio in data set [6] amounted to 80%. Besides, in data set [7], the viability at 48 h, 100 molar ratio was 80%. The viability at 48 h, 10 molar ratio in data set [8] came out at 80%. For the same molecule, in data set [9], the IC50 is 350 mol ratio/TPA.
As for `CCCCCCCCCCCC(=O)OCC(COC(=O)CCCCCCCCCCC)O[C@@H]1O[C@H](CO)[C@@H](O)[C@H](O)[C@H]1O`, the Activity worked out at 13% in the data set with Raji [1], 52.4% in the data set on Raji [2], 80.5% in the data set on Raji [3] and 100% in the data set on Raji [4]. Also, the viability at 48 h, 1000 molar ratio in data set [5] was determined as 60%. In addition, the viability at 48 h, 500 molar ratio in data set [6] was determined as 70%. Also, in [7], the viability at 48 h, 100 molar ratio was 80%. Also, in [8], the viability at 48 h, 10 molar ratio is 80%. This molecule also showed an IC50 in data set [9] of 402 mol ratio/TPA.
For `CCCCCCCCCCCCCCCCCC(=O)OCC(COC(=O)CCCCCCCCCCCCCCCCC)O[C@@H]1O[C@H](CS(=O)(=O)[O-])[C@@H](O)[C@H](O)[C@H]1O.[Na+]`, the Activity was found to be 25.1% with Raji [1], 65.1% in the data set with Raji [2], 87.4% with Raji [3] and 100% in the data set on Raji [4]. For the same molecule, the viability at 48 h, 1000 molar ratio in [5] is 50%. The viability at 48 h, 500 molar ratio in data set [6] stood at 70%. In addition, the viability at 48 h, 100 molar ratio in data set [7] worked out at 80%. Further, in data set [8], the viability at 48 h, 10 molar ratio was found to be 80%. Also, the IC50 in data set [9] stood at 632 mol ratio/TPA.
On to `CCCCCC(=O)OCC(COC(=O)CCCCC)O[C@@H]1O[C@H](CS(=O)(=O)[O-])[C@@H](O)[C@H](O)[C@H]1O.[Na+]`, for which the Activity with Raji [1] turned out to be 20.3%; with Raji [2] it was 60.5%; in the data set on Raji [3], 84.3%; with Raji [4] it was 100%. In [5], the viability at 48 h, 1000 molar ratio came to 50%. In data set [6], the viability at 48 h, 500 molar ratio stood at 70%. Also, the viability at 48 h, 100 molar ratio in data set [7] came to 80%. Further, the viability at 48 h, 10 molar ratio in [8] amounted to 80%. This molecule also displayed an IC50 in data set [9] of 539 mol ratio/TPA.
With `CCCCCCCCCCCCCCCCCC(=O)OCC(COC(=O)CCCCCCCCCCCCCCCCC)O[C@@H]1O[C@H](CO)[C@@H](O)[C@H](O)[C@H]1O`, the Activity with Raji [1] is 16.2%; with Raji [2] it was 57.8%; in the data set on Raji [3], 82.8%; in the data set on Raji [4] it was 100%. In data set [5], the viability at 48 h, 1000 molar ratio was 60%. For the same molecule, the viability at 48 h, 500 molar ratio in [6] came to 70%. Moreover, in data set [7], the viability at 48 h, 100 molar ratio was 80%. In [8], the viability at 48 h, 10 molar ratio worked out at 80%. In data set [9], this molecule returned an IC50 of 484 mol ratio/TPA.
As to `CCCCCCCCCCCC(=O)OCC(COC(=O)CCCCCCCCCCC)O[C@@H]1O[C@H](CS(=O)(=O)[O-])[C@@H](O)[C@H](O)[C@H]1O.[Na+]`, the Activity with Raji [1] came to 23.4%; in the data set on Raji [2], 62.6%; in the data set on Raji [3], 85.2%; in the data set on Raji [4], 100%. Moreover, the viability at 48 h, 1000 molar ratio in data set [5] was 50%. Also, the viability at 48 h, 500 molar ratio in [6] stood at 70%. For the same molecule, in [7], the viability at 48 h, 100 molar ratio stood at 80%. The viability at 48 h, 10 molar ratio in [8] was 80%. For the same molecule, the IC50 in data set [9] was 581 mol ratio/TPA.
